Results as given in ChEMBL document CHEMBL4513216, “Probing the Open Global Health Chemical Diversity Library for Multistage-Active Starting Points for Next-Generation Antimalarials” (ACS Infect Dis, 2020).

Experiment: Toxicity liver stage against HepG2, at 10uM
Type: cell-based
Set-up: test concentration 10 uM, cell line HepG2-A16-CD81EGFP
Settings: human, HepG2-A16-CD81EGFP cells; read-out: INHIBITION
How it was run: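 Uninfected HepG2-A16-CD81EGFP cells, 3 × 10^3 per well, 1536-well, plated on prespotted compound at 10 μM final, parasite-free screening media added to match infected plates; puromycin 10 μM positive, DMSO 0.5% negative; run in parallel with 48 h PbLuc assay at 37 °C, 5% CO2; viability by CellTiter-Glo luminescence, normalized to controls.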
Compound `Cc1cc(NC(=O)C(c2cccc(F)c2)N2CCOCC2)sn1` (stereo not given) has a cytotoxicity at 10 µM of -3.98%. `COCc1cccc(CNC(=O)c2c(C)noc2C(C)C)c1` showed a cytotoxicity at 10 µM of 0.153%. Compound `CC(=O)c1cc(CN2C[C@@H]3CC[C@H]2CN(S(=O)(=O)N(C)C)C3)cs1` has a cytotoxicity at 10 µM of -8.19%. Work on `CCN(C)c1ncnc2c1CCN(C(=O)COC)CC2` yielded a cytotoxicity at 10 µM of 1.75%. Compound `O=C(N1CCCO1)[C@@]12CCO[C@@H]1CCN(Cc1ccsc1)C2` has a cytotoxicity at 10 µM of 1.73%. `Cc1cnn(CC2CCCCN2C(=O)c2cc(C(N)=O)cs2)c1` (stereo not given) gave a cytotoxicity at 10 µM of 2.02%. `O=S(=O)(CCNCc1cccc2c1OCCO2)N1CCOCC1` showed a cytotoxicity at 10 µM of -10.9%. With `CCN(CC)S(=O)(=O)N1CCCC1CC(=O)c1cccs1` (stereo not given) the cytotoxicity at 10 µM was 3.62%. `CNC(=O)N1CCC(=Cc2ccccc2)CC1` showed a cytotoxicity at 10 µM of -1.52%. Work on `CCOc1ccc(Cl)c(C(=O)NCCC(=O)Nc2ccncc2)n1` yielded a cytotoxicity at 10 µM of -13.9%. With `CCOc1cc(CNC(=O)NC2CC=CC2)ccc1OC(F)F` the cytotoxicity at 10 µM was -42.4%. Work on `CC1CN(C(=O)c2ccn(-c3cccc(Cl)c3)n2)CCO1` (stereo not given) yielded a cytotoxicity at 10 µM of -5.25%. In the case of `Cc1cc(C2CCC2)nc(N2CCC3(CCNC(=O)CC3)CC2)n1`, the cytotoxicity at 10 µM is reported as -10.1%. Compound `Cc1noc(C)c1S(=O)(=O)NC(=O)COc1ccc(C(C)C)cc1` has a cytotoxicity at 10 µM of 2.1%. Compound `Cc1nc(C2(NCc3ccc(C#N)cc3F)CCCC2)no1` has a cytotoxicity at 10 µM of 2.78%. Compound `CC(C)=CCN1C[C@@H]2CC[C@H]1CN(C(=O)c1c[nH]c(=O)c(Cl)c1)C2` has a cytotoxicity at 10 µM of -14.5%. `CCOCCN1CCN(CCC(=O)N2CCCCC2)CC1C` (stereo not given) showed a cytotoxicity at 10 µM of -5.99%. With `O=C(CCNC(=O)c1ccccc1N1CCOCC1)NC1CCCC1` the cytotoxicity at 10 µM was -17.8%. Compound `O=C(CC1CC1)N1CCC2(CC1)CC(Oc1ccccc1)CO2` (stereo not given) has a cytotoxicity at 10 µM of -0.82%. For `Cc1cnc(N2CCc3c(c(COc4cncnc4)nn3C)C2)nc1`, the cytotoxicity at 10 µM was -98.8%. For `Cc1n[nH]c(C)c1NC(=O)CCc1cccc(C2CCCN(C)C2)n1` (stereo not given), the cytotoxicity at 10 µM was -6.19%. With `COCCS(=O)(=O)NC(C)c1cccc(-n2cccn2)c1` (stereo not given) the cytotoxicity at 10 µM was 3.36%. `CCN(CCc1nc2cc(C)ccc2[nH]1)C(=O)[C@@H](N)COC` showed a cytotoxicity at 10 µM of -2.64%. Work on `COc1ccc(CC(=O)N2CCCCC2Cn2cccn2)cc1OC` (stereo not given) yielded a cytotoxicity at 10 µM of -12.4%. `CC1CCC(O)(Cn2ncnc2-c2cccc(C#N)c2)CC1` (stereo not given) showed a cytotoxicity at 10 µM of 0.775%. Work on `COc1ccc2c(c1)OCC(CNC1CCc3ncnn3C1)=C2` (stereo not given) yielded a cytotoxicity at 10 µM of 4.4%. Compound `COCCNC1(c2ccc(Cl)cc2)CCOCC1` has a cytotoxicity at 10 µM of 7.06%. `CN(CC1(O)CCCN(c2ccccn2)C1)C(=O)Cc1ccsc1` (stereo not given) showed a cytotoxicity at 10 µM of -1.11%. In the case of `CCn1cnnc1CNC(=O)N1CCN(c2nc(C)c(C)s2)CC1`, the cytotoxicity at 10 µM is reported as -9.62%. With `CCc1nnc(CNC(=O)CCC2CCCN(C)C2)s1` (stereo not given) the cytotoxicity at 10 µM was -148%. With `Cc1ccc(C2(O)CCN(C(=O)CCn3ccc(=O)[nH]c3=O)CC2)nc1` the cytotoxicity at 10 µM was 1.99%. Work on `COCCn1cc(NC(=O)NCC2CCN(c3ccccc3)C2)cn1` (stereo not given) yielded a cytotoxicity at 10 µM of 2.21%. For `CCN(CC)C(=O)CCNC(=O)N1CCC(c2ccccc2)C1` (stereo not given), the cytotoxicity at 10 µM was -3.26%. `CC(=O)Nc1cccc(C(=O)N(C)C(C)Cc2cc(C)ccn2)c1` (stereo not given) gave a cytotoxicity at 10 µM of 11%. Compound `Cc1cc(NC(=O)CN2CCCC2c2noc(C3CC3)n2)n(C)n1` (stereo not given) has a cytotoxicity at 10 µM of -1.16%. With `COc1ncccc1C(=O)N1CC(c2nc(-c3ccccn3)no2)C1` the cytotoxicity at 10 µM was 3.19%. `Cc1nc(C2CCCN2Cc2nnc(Cc3ccccc3)o2)no1` (stereo not given) showed a cytotoxicity at 10 µM of -5%. `CCCn1ncc(CN(Cc2cccnc2)Cc2ccsc2)c1C` gave a cytotoxicity at 10 µM of 13.1%. `CC(c1nc(C(C)(C)C)no1)N1CCN(CC(=O)N2CCOCC2)CC1` (stereo not given) gave a cytotoxicity at 10 µM of -2.67%. In the case of `CC(C)N1CCc2onc(Cn3cccc3)c2C1`, the cytotoxicity at 10 µM is reported as 7.55%. In the case of `Cc1cccc(CN2C[C@H](OCc3ccccn3)[C@H]3COC[C@H]32)n1`, the cytotoxicity at 10 µM is reported as -92.6%. With `Cc1ccccc1CN1CCN(Cc2nccn2C)CC1` the cytotoxicity at 10 µM was -10.1%. `COc1cc(NC(=O)c2ccc(C)c(F)c2)c(C(=O)N(C)C)cc1OC` gave a cytotoxicity at 10 µM of 2.82%. Compound `COc1ccc(-n2cc(CNC(=O)c3cc[nH]n3)nn2)cc1` has a cytotoxicity at 10 µM of -4.71%. With `CN(C)CC(=O)N1CCOCC2(C1)CN(c1ccccc1)C(=O)CO2` (stereo not given) the cytotoxicity at 10 µM was 0.00964%.
